Assay results taken from ChEMBL document CHEMBL1137729, “Synthesis, evaluation and 3D QSAR analysis of novel estradiol-RGD octapeptide conjugates with oral anti-osteoporosis activity” (Eur J Med Chem, 2009).
Residues, ends and D or L forms follow the SMILES beside them. *: point of attachment. Succinyl(O17-estradiol) = C[C@]12CC[C@@H]3c4ccc(O)cc4CC[C@H]3[C@@H]1CC[C@@H]2OC(=O)CCC(=O)*; Acetyl(estradiol-3-yloxy) = C[C@]12CC[C@@H]3c4ccc(OCC(=O)*)cc4CC[C@H]3[C@@H]1CC[C@@H]2O

Legend:
Mus musculus [1] = assay: Toxicity in ovariectomized ICR mouse assessed as spleen weight at 110.3 nmol/kg, po treated for 4 weeks measured after 1 day of last treatment; assay type: organism-based; conditions: in vivo, 24 h
How it was run: (§1)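 OVX mice dosed orally once daily with 110.3 nmol/kg in 0.5% carboxymethylcellulose for 4 weeks. The day after the last dose, mice were anesthetized with pentobarbital (40.0 mg/kg ip) and killed; uteri, lungs, livers and spleens were removed and weighed directly and their morphology noted.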

Mus musculus [2] = assay: Antiosteoporosis activity in ovariectomized ICR mouse assessed as length of femur at 110.3 nmol/kg, po treated for 4 weeks measured after 1 day of last treatment; assay type: functional
How it was run: (§2)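 Female mice, ovariectomized (sham: laparotomy only); from day 5 post-surgery dosed orally once daily with 110.3 nmol/kg in 0.2 ml 0.5% carboxymethylcellulose for 4 weeks (vehicle to OVX/sham). Left femur taken the day after the last dose, cleaned of muscle, length measured, defatted in chloroform–methanol (2:1, 2×3 h), dried 120 °C 6 h and weighed, ashed 800 °C 8 h and weighed. Mineral content = ash/dry weight; femur ash dissolved in 6 N HCl, diluted, calcium by o-methylphenolphthalein complexone. n = 12.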

Mus musculus [3] = assay: Toxicity in ovariectomized ICR mouse assessed as liver weight at 110.3 nmol/kg, po treated for 4 weeks measured after 1 day of last treatment; assay type: organism-based; conditions: in vivo, 24 h; how it was run: as §1
Mus musculus [4] = assay: Antiosteoporosis activity in ovariectomized ICR mouse assessed as mineral content in femur at 110.3 nmol/kg, po treated for 4 weeks measured after 1 day of last treatment; assay type: functional; how it was run: as §2
Mus musculus [5] = assay: Toxicity in ovariectomized ICR mouse assessed as kidney weight at 110.3 nmol/kg, po treated for 4 weeks measured after 1 day of last treatment; assay type: organism-based; conditions: in vivo, 24 h
Mus musculus [6] = assay: Antiosteoporosis activity in ovariectomized ICR mouse assessed as weight of dry femur at 110.3 nmol/kg, po treated for 4 weeks measured after 1 day of last treatment; assay type: functional
How it was run: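 Left femur taken the day after the last dose, cleaned of muscle, length measured, defatted in chloroform–methanol (2:1, 2×3 h), dried 120 °C 6 h and weighed, ashed 800 °C 8 h and weighed. Mineral content = ash/dry weight; femur ash dissolved in 6 N HCl, diluted, calcium by o-methylphenolphthalein complexone. n = 12.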

Mus musculus [7] = assay: Toxicity in ovariectomized ICR mouse assessed as effect on tail bleeding time at 110.3 nmol/kg, po treated for 4 weeks measured after 90 mins of last treatment; assay type: organism-based; conditions: in vivo, 1.5 h
How it was run: (§3)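 OVX mice received 110.3 nmol/kg orally in 0.5% carboxymethylcellulose daily for 4 weeks. At 30 and 90 min after the last dose, a 2 mm tail cut was made with the mouse in a tube holder; blood was blotted every 30 s until bleeding stopped, and the time was recorded as bleeding time.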

Mus musculus [8] = assay: Antiosteoporosis activity in ovariectomized ICR mouse assessed as weight of femur ash at 110.3 nmol/kg, po treated for 4 weeks measured after 1 day of last treatment; assay type: functional; how it was run: as §2
Mus musculus [9] = assay: Antiosteoporosis activity in ovariectomized ICR mouse assessed as calcium content in femur at 110.3 nmol/kg, po treated for 4 weeks measured after 1 day of last treatment by o-methyl-phenolphthalein; assay type: functional; how it was run: as §2
Mus musculus [10] = assay: Antiosteoporosis activity in ovariectomized ICR mouse assessed as phosphorous level in serum at 110.3 nmol/kg, po treated for 4 weeks measured after 1 day of last treatment by molybdenum blue method; assay type: functional
How it was run: (§4)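 Ovariectomized female mice dosed orally with 110.3 nmol/kg in 0.5% carboxymethylcellulose once daily for 4 weeks, starting day 5 after surgery. Blood taken from the orbit the day after the last dose, stood 30 min, centrifuged 3000g for 20 min, serum stored at −20 °C. Calcium read by o-methylphenolphthalein complexone; phosphorus by molybdenum blue.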

Mus musculus [11] = assay: Antiosteoporosis activity in ovariectomized ICR mouse assessed as calcium level in serum at 110.3 nmol/kg, po treated for 4 weeks measured after 1 day of last treatment by o-methyl-phenolphthalein method; assay type: functional; how it was run: as §4
Mus musculus [12] = assay: Toxicity in ovariectomized ICR mouse assessed as lung weight at 110.3 nmol/kg, po treated for 4 weeks measured after 1 day of last treatment; assay type: organism-based; conditions: in vivo, 24 h; how it was run: as §1
Mus musculus [13] = assay: Antiosteoporosis activity in ovariectomized ICR mouse assessed as phosphorous content in femur at 110.3 nmol/kg, po treated for 4 weeks measured after 1 day of last treatment by molybdenum blue method; assay type: functional
Mus musculus [14] = assay: Toxicity in ovariectomized ICR mouse assessed as effect on uterine weight at 110.3 nmol/kg, po treated for 4 weeks measured after 1 day of last treatment; assay type: organism-based; conditions: in vivo, 24 h; how it was run: as §1
Mus musculus [15] = assay: Toxicity in ovariectomized ICR mouse assessed as effect on tail bleeding time at 110.3 nmol/kg, po treated for 4 weeks measured after 30 mins of last treatment; assay type: organism-based; conditions: in vivo, 0.5 h; how it was run: as §3

Row | Compound | Activity (Mus musculus [1]) [g] | Activity (Mus musculus [2]) [cm] | Activity (Mus musculus [3]) [g] | Activity (Mus musculus [4]) [%] | Activity (Mus musculus [5]) [g] | Activity (Mus musculus [6]) [mg] | Time (Mus musculus [7]) [s] | Activity (Mus musculus [8]) [mg] | Activity (Mus musculus [9]) [%] | Activity (Mus musculus [10]) [mM] | Activity (Mus musculus [11]) [mM] | Activity (Mus musculus [12]) [g] | Activity (Mus musculus [13]) [%] | Activity (Mus musculus [14]) [g] | Time (Mus musculus [15]) [s]
1 | C[C@]12CC[C@@H]3c4ccc(O)cc4CC[C@H]3[C@@H]1CC[C@@H]2OC(=O)CCC(=O)N[C@@H](CCCNC(=N)N)C(=O)NCC(=O)N[C@@H](CC(=O)O)C(=O)N[C@@H](CO)C(=O)N[C@@H](CCCNC(=N)N)C(=O)NCC(=O)N[C@@H](CC(=O)O)C(=O)N[C@@H](CO)C(=O)O ({Succinyl(O17-estradiol)}-RGDSRGDS-OH) | 0.149 | 1.665 | 1.479 | 0.625 | 0.174 | 56.41 | 556 | 36.48 | 65.16 | 2.6 | 3 | 0.116 | 21.4 | 0.065 | 562
2 | C[C@]12CC[C@@H]3c4ccc(OCC(=O)N[C@@H](CCCNC(=N)N)C(=O)NCC(=O)N[C@@H](CC(=O)O)C(=O)N[C@@H](CO)C(=O)N[C@@H](CCCNC(=N)N)C(=O)NCC(=O)N[C@@H](CC(=O)O)C(=O)N[C@@H](CO)C(=O)O)cc4CC[C@H]3[C@@H]1CC[C@@H]2O ({Acetyl(estradiol-3-yloxy)}-RGDSRGDS-OH) | 0.133 | 1.657 | 1.448 | 0.626 | 0.17 | 56.6 | 559 | 36.42 | 63.12 | 2.91 | 3.01 | 0.11 | 21.56 | 0.062 | 564
3 | C[C@]12CC[C@@H]3c4ccc(O)cc4CC[C@H]3[C@@H]1CC[C@@H]2OC(=O)CCC(=O)N[C@@H](CCCNC(=N)N)C(=O)NCC(=O)N[C@@H](CC(=O)O)C(=O)N[C@@H](CO)C(=O)O ({Succinyl(O17-estradiol)}-RGDS-OH) | 0.15 | 1.659 | 1.537 | 0.604 | 0.182 | 53.78 | 561 | 34.17 | 59.34 | 3.01 | 3.18 | 0.12 | 20.37 | 0.063 | 575
4 | C[C@]12CC[C@@H]3c4ccc(O)cc4CC[C@H]3[C@@H]1CC[C@@H]2OC(=O)CCC(=O)N[C@@H](CCCNC(=N)N)C(=O)NCC(=O)N[C@@H](CC(=O)O)C(=O)N[C@@H](Cc1ccccc1)C(=O)O ({Succinyl(O17-estradiol)}-RGDF-OH) | 0.135 | 1.64 | 1.266 | 0.605 | 0.16 | 54 | 568 | 33.87 | 59.36 | 3.01 | 3.21 | 0.109 | 20.56 | 0.06 | 576
5 | CC(C)[C@H](NC(=O)[C@H](CC(=O)O)NC(=O)CNC(=O)[C@H](CCCNC(=N)N)NC(=O)COc1ccc2c(c1)CC[C@@H]1[C@@H]2CC[C@]2(C)[C@@H](O)CC[C@@H]12)C(=O)O ({Acetyl(estradiol-3-yloxy)}-RGDV-OH) | 0.133 | 1.67 | 1.4 | 0.611 | 0.167 | 53.97 | 577 | 33.99 | 57.84 | 2.99 | 3.22 | 0.109 | 20.24 | 0.064 | 569
6 | C[C@]12CC[C@@H]3c4ccc(OCC(=O)N[C@@H](CCCNC(=N)N)C(=O)NCC(=O)N[C@@H](CC(=O)O)C(=O)N[C@@H](CO)C(=O)O)cc4CC[C@H]3[C@@H]1CC[C@@H]2O ({Acetyl(estradiol-3-yloxy)}-RGDS-OH) | 0.142 | 1.646 | 1.492 | 0.605 | 0.193 | 53.89 | 577 | 34.08 | 58.76 | 2.98 | 3.23 | 0.128 | 20.24 | 0.064 | 582
7 | C[C@]12CC[C@@H]3c4ccc(OCC(=O)N[C@@H](CCCNC(=N)N)C(=O)NCC(=O)N[C@@H](CC(=O)O)C(=O)N[C@@H](Cc5ccccc5)C(=O)N[C@@H](CCCNC(=N)N)C(=O)NCC(=O)N[C@@H](CC(=O)O)C(=O)N[C@@H](Cc5ccccc5)C(=O)O)cc4CC[C@H]3[C@@H]1CC[C@@H]2O ({Acetyl(estradiol-3-yloxy)}-RGDFRGDF-OH) | 0.131 | 1.641 | 1.439 | 0.623 | 0.169 | 56.96 | 585 | 36.74 | 63.92 | 3.01 | 3.05 | 0.119 | 21.33 | 0.061 | 592
8 | C[C@]12CC[C@@H]3c4ccc(OCC(=O)N[C@@H](CCCNC(=N)N)C(=O)NCC(=O)N[C@@H](CC(=O)O)C(=O)N[C@@H](Cc5ccccc5)C(=O)O)cc4CC[C@H]3[C@@H]1CC[C@@H]2O ({Acetyl(estradiol-3-yloxy)}-RGDF-OH) | 0.177 | 1.669 | 1.336 | 0.596 | 0.159 | 53.87 | 560 | 33.56 | 57.42 | 3.19 | 3.24 | 0.112 | 20.09 | 0.067 | 557
9 | CC(C)[C@H](NC(=O)[C@H](CC(=O)O)NC(=O)CNC(=O)[C@H](CCCNC(=N)N)NC(=O)CCC(=O)O[C@H]1CC[C@H]2[C@@H]3CCc4cc(O)ccc4[C@H]3CC[C@]12C)C(=O)O ({Succinyl(O17-estradiol)}-RGDV-OH) | 0.149 | 1.672 | 1.55 | 0.612 | 0.178 | 54.01 | 560 | 33.7 | 57.49 | 3.04 | 3.26 | 0.125 | 20.14 | 0.064 | 551
10 | C[C@]12CC[C@@H]3c4ccc(O)cc4CC[C@H]3[C@@H]1CC[C@@H]2O [ESTRADIOL] | 0.144 | 1.642 | 1.552 | 0.608 | 0.173 | – | 441 | 32.22 | 57.28 | 3.01 | 3.24 | 0.12 | 19.81 | 0.108 | 417
